Reference: ChEMBL document CHEMBL2177062, “Bile acid-based 1,2,4-trioxanes: synthesis and antimalarial assessment” (J Med Chem, 2012)
Calls of active or inactive are those of the source. No cut-off for these calls is given here.

These compounds were tested on Plasmodium yoelii nigeriensis (assay: Antimalarial activity in multidrug-resistant Plasmodium yoelii nigeriensis infected Swiss mouse assessed as disease cure at 96 mg/kg, po two devided dose daily for 4 days by 28 day survival assay). Settings: not given.
Format: functional
Procedure, shortened: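 Swiss mice of either sex (20 2 g) inoculated ip with 1 × 10⁶ MDR P. yoelii nigeriensis (chloroquine-, mefloquine-, halofantrine-resistant) parasites on day 0. Five mice per dose. Oral dosing in groundnut oil (0.1 mL per dose) from day 0 to 3, as two divided doses daily. Thin blood smears on day 4, then twice weekly to day 28. Mice without patent infection by day 28 scored cured; % protection = fraction of mice cured. β-arteether as positive control.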
In the case of `C=C(c1ccc(Br)cc1)[C@@H]1CO[C@@]2(CC[C@@]3(C)[C@H](CC[C@@H]4[C@@H]3CC[C@]3(C)[C@@H](O)CC[C@@H]43)C2)OO1` (relative stereo; form 1) [listing 1 of 2 here], the Activity is reported as “inactive”.
For `C=C(c1ccc(Br)cc1)[C@@H]1CO[C@@]2(CC[C@@]3(C)[C@H](CC[C@@H]4[C@@H]3CC[C@]3(C)[C@@H]([C@H](C)C(C)=O)CC[C@@H]43)C2)OO1` (relative stereo; form 1) [listing 1 of 2 here], the Activity was “inactive”.
For `C=C(c1ccc(Br)cc1)[C@@H]1CO[C@@]2(CC[C@@]3(C)[C@H](CC[C@@H]4[C@@H]3CC[C@]3(C)[C@@H]([C@H](C)CCC(=O)OC)CC[C@@H]43)C2)OO1` (relative stereo; form 1) [listing 1 of 2 here], the Activity was “inactive”.
For `C=C(c1ccc(Cl)cc1)[C@@H]1CO[C@@]2(CC[C@@]3(C)[C@H](CC[C@@H]4[C@@H]3CC[C@]3(C)[C@@H](C(C)=O)CC[C@@H]43)C2)OO1` (relative stereo; form 1) [listing 1 of 2 here], the Activity was “inactive”.
In the case of `C=C(c1ccc(Cl)cc1)[C@@H]1CO[C@@]2(CC[C@@]3(C)[C@H](CC[C@@H]4[C@@H]3CC[C@]3(C)[C@@H]([C@H](C)C(C)=O)CC[C@@H]43)C2)OO1` (relative stereo; form 1) [listing 1 of 2 here], the Activity is reported as “inactive”.
With `C=C(c1ccc(Cl)cc1)[C@@H]1CO[C@@]2(CC[C@@]3(C)[C@H](CC[C@@H]4[C@@H]3CC[C@]3(C)[C@@H]([C@H](C)CCC(=O)OC)CC[C@@H]43)C2)OO1` (relative stereo; form 1) [listing 1 of 2 here] the Activity was “inactive”.
`C=C(c1ccc(F)cc1)[C@@H]1CO[C@@]2(CC[C@@]3(C)[C@H](CC[C@@H]4[C@@H]3CC[C@]3(C)[C@@H](O)CC[C@@H]43)C2)OO1` (relative stereo; form 1) was tested, and the Activity was “inactive”.
With `C=C(c1ccc(F)cc1)[C@@H]1CO[C@@]2(CC[C@@]3(C)[C@H](CC[C@@H]4[C@@H]3CC[C@]3(C)[C@@H]([C@H](C)C(C)=O)CC[C@@H]43)C2)OO1` (relative stereo; form 1) [listing 1 of 2 here] the Activity was “inactive”.
In the case of `C=C(c1ccc(F)cc1)[C@@H]1CO[C@@]2(CC[C@@]3(C)[C@H](CC[C@@H]4[C@@H]3CC[C@]3(C)[C@@H]([C@H](C)CCC(=O)OC)CC[C@@H]43)C2)OO1` (relative stereo; form 1) [listing 1 of 2 here], the Activity is reported as “inactive”.
`C=C(c1ccccc1)[C@@H]1CO[C@@]2(CC[C@@]3(C)[C@H](CC[C@@H]4[C@@H]3CC[C@]3(C)[C@@H](C(C)=O)CC[C@@H]43)C2)OO1` (relative stereo; form 1) [listing 1 of 2 here] was tested, and the Activity was “inactive”.
With `C=C(c1ccccc1)[C@@H]1CO[C@@]2(CC[C@@]3(C)[C@H](CC[C@@H]4[C@@H]3CC[C@]3(C)[C@@H](O)CC[C@@H]43)C2)OO1` (relative stereo; form 1) [listing 1 of 2 here] the Activity was “inactive”.
With `C=C(c1ccccc1)[C@@H]1CO[C@@]2(CC[C@@]3(C)[C@H](CC[C@@H]4[C@@H]3CC[C@]3(C)[C@@H]([C@H](C)C(C)=O)CC[C@@H]43)C2)OO1` (relative stereo; form 1) [listing 1 of 2 here] the Activity was “inactive”.
`C=C(c1ccccc1)[C@@H]1CO[C@@]2(CC[C@@]3(C)[C@H](CC[C@@H]4[C@@H]3CC[C@]3(C)[C@@H]([C@H](C)CCC(=O)OC)CC[C@@H]43)C2)OO1` (relative stereo; form 1) [listing 1 of 2 here] was tested, and the Activity was “inactive”.
With `C=C(c1ccc(Br)cc1)[C@@H]1CO[C@@]2(CC[C@@]3(C)[C@H](CC[C@@H]4[C@@H]3CC[C@]3(C)[C@@H](C(C)=O)CC[C@@H]43)C2)OO1` (relative stereo; form 2) [listing 1 of 2 here] the Activity was “inactive”.
For `C=C(c1ccc(Br)cc1)[C@@H]1CO[C@@]2(CC[C@@]3(C)[C@H](CC[C@@H]4[C@@H]3CC[C@]3(C)[C@@H]([C@H](C)C(C)=O)CC[C@@H]43)C2)OO1` (relative stereo; form 2) [listing 1 of 2 here], the Activity was “inactive”.
For `C=C(c1ccc(Br)cc1)[C@@H]1CO[C@@]2(CC[C@@]3(C)[C@H](CC[C@@H]4[C@@H]3CC[C@]3(C)[C@@H]([C@H](C)CCC(=O)OC)CC[C@@H]43)C2)OO1` (relative stereo; form 2) [listing 1 of 2 here], the Activity was “inactive”.
In the case of `C=C(c1ccc(Cl)cc1)[C@@H]1CO[C@@]2(CC[C@@]3(C)[C@H](CC[C@@H]4[C@@H]3CC[C@]3(C)[C@@H]([C@H](C)C(C)=O)CC[C@@H]43)C2)OO1` (relative stereo; form 2) [listing 1 of 2 here], the Activity is reported as “inactive”.
For `C=C(c1ccc(Cl)cc1)[C@@H]1CO[C@@]2(CC[C@@]3(C)[C@H](CC[C@@H]4[C@@H]3CC[C@]3(C)[C@@H]([C@H](C)CCC(=O)OC)CC[C@@H]43)C2)OO1` (relative stereo; form 2) [listing 1 of 2 here], the Activity was “inactive”.
For `C=C(c1ccc(F)cc1)[C@@H]1CO[C@@]2(CC[C@@]3(C)[C@H](CC[C@@H]4[C@@H]3CC[C@]3(C)[C@@H]([C@H](C)CCC(=O)OC)CC[C@@H]43)C2)OO1` (relative stereo; form 2) [listing 1 of 2 here], the Activity was “inactive”.
With `C=C(c1ccccc1)[C@@H]1CO[C@@]2(CC[C@@]3(C)[C@H](CC[C@@H]4[C@@H]3CC[C@]3(C)[C@@H]([C@H](C)CCC(=O)OC)CC[C@@H]43)C2)OO1` (relative stereo; form 2) the Activity was “inactive”.

What follows are compounds tested on Plasmodium yoelii nigeriensis (assay: Antimalarial activity in multidrug-resistant Plasmodium yoelii nigeriensis infected Swiss mouse assessed as suppression of parasitaemia at 96 mg/kg, po two devided dose daily for 4 days). Settings: 96 mg/kg.
Format: functional
Procedure, shortened: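 Swiss mice of either sex (20 2 g) inoculated ip with 1 × 10⁶ MDR P. yoelii nigeriensis parasites on day 0. Five mice per dose, given oral doses in groundnut oil from day 0 to 3, twice daily. Parasitaemia read from thin blood smears on day 4. Suppression = [(C − T)/C] × 100 versus untreated controls. 100% means no parasites seen in 50 oil-immersion fields.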
`C=C(c1ccc(Cl)cc1)[C@@H]1CO[C@@]2(CC[C@@]3(C)[C@H](CC[C@@H]4[C@@H]3CC[C@]3(C)[C@@H]([C@H](C)CCC(=O)OC)CC[C@@H]43)C2)OO1` (relative stereo; form 1) [listing 2 of 2 here] gave an Activity of 56.02%.
For `C=C(c1ccccc1)[C@@H]1CO[C@@]2(CC[C@@]3(C)[C@H](CC[C@@H]4[C@@H]3CC[C@]3(C)[C@@H](O)CC[C@@H]43)C2)OO1` (relative stereo; form 1) [listing 2 of 2 here], the Activity was 69.36%.
`C=C(c1ccc(Br)cc1)[C@@H]1CO[C@@]2(CC[C@@]3(C)[C@H](CC[C@@H]4[C@@H]3CC[C@]3(C)[C@@H](O)CC[C@@H]43)C2)OO1` (relative stereo; form 1) [listing 2 of 2 here] showed an Activity of 76.52%.
Compound `C=C(c1ccc(Cl)cc1)[C@@H]1CO[C@@]2(CC[C@@]3(C)[C@H](CC[C@@H]4[C@@H]3CC[C@]3(C)[C@@H]([C@H](C)C(C)=O)CC[C@@H]43)C2)OO1` (relative stereo; form 1) [listing 2 of 2 here] has an Activity of 100%.
In the case of `C=C(c1ccc(Br)cc1)[C@@H]1CO[C@@]2(CC[C@@]3(C)[C@H](CC[C@@H]4[C@@H]3CC[C@]3(C)[C@@H]([C@H](C)C(C)=O)CC[C@@H]43)C2)OO1` (relative stereo; form 1) [listing 2 of 2 here], the Activity is reported as 56.73%.
`C=C(c1ccccc1)[C@@H]1CO[C@@]2(CC[C@@]3(C)[C@H](CC[C@@H]4[C@@H]3CC[C@]3(C)[C@@H](C(C)=O)CC[C@@H]43)C2)OO1` (relative stereo; form 1) [listing 2 of 2 here] showed an Activity of 79.89%.
With `C=C(c1ccc(Cl)cc1)[C@@H]1CO[C@@]2(CC[C@@]3(C)[C@H](CC[C@@H]4[C@@H]3CC[C@]3(C)[C@@H](C(C)=O)CC[C@@H]43)C2)OO1` (relative stereo; form 1) [listing 2 of 2 here] the Activity was 90.98%.
`C=C(c1ccc(F)cc1)[C@@H]1CO[C@@]2(CC[C@@]3(C)[C@H](CC[C@@H]4[C@@H]3CC[C@]3(C)[C@@H]([C@H](C)CCC(=O)OC)CC[C@@H]43)C2)OO1` (relative stereo; form 1) [listing 2 of 2 here] showed an Activity of 45.31%.
Compound `C=C(c1ccc(Br)cc1)[C@@H]1CO[C@@]2(CC[C@@]3(C)[C@H](CC[C@@H]4[C@@H]3CC[C@]3(C)[C@@H]([C@H](C)CCC(=O)OC)CC[C@@H]43)C2)OO1` (relative stereo; form 1) [listing 2 of 2 here] has an Activity of 64.31%.
Compound `C=C(c1ccccc1)[C@@H]1CO[C@@]2(CC[C@@]3(C)[C@H](CC[C@@H]4[C@@H]3CC[C@]3(C)[C@@H]([C@H](C)C(C)=O)CC[C@@H]43)C2)OO1` (relative stereo; form 1) [listing 2 of 2 here] has an Activity of 94.31%.
`C=C(c1ccc(F)cc1)[C@@H]1CO[C@@]2(CC[C@@]3(C)[C@H](CC[C@@H]4[C@@H]3CC[C@]3(C)[C@@H]([C@H](C)C(C)=O)CC[C@@H]43)C2)OO1` (relative stereo; form 1) [listing 2 of 2 here] gave an Activity of 86.26%.
For `C=C(c1ccccc1)[C@@H]1CO[C@@]2(CC[C@@]3(C)[C@H](CC[C@@H]4[C@@H]3CC[C@]3(C)[C@@H]([C@H](C)CCC(=O)OC)CC[C@@H]43)C2)OO1` (relative stereo; form 1) [listing 2 of 2 here], the Activity was 20.6%.
In the case of `C=C(c1ccc(Cl)cc1)[C@@H]1CO[C@@]2(CC[C@@]3(C)[C@H](CC[C@@H]4[C@@H]3CC[C@]3(C)[C@@H]([C@H](C)CCC(=O)OC)CC[C@@H]43)C2)OO1` (relative stereo; form 2) [listing 2 of 2 here], the Activity is reported as 45.23%.
For `C=C(c1ccc(Br)cc1)[C@@H]1CO[C@@]2(CC[C@@]3(C)[C@H](CC[C@@H]4[C@@H]3CC[C@]3(C)[C@@H](C(C)=O)CC[C@@H]43)C2)OO1` (relative stereo; form 2) [listing 2 of 2 here], the Activity was 89.78%.
Work on `C=C(c1ccc(Cl)cc1)[C@@H]1CO[C@@]2(CC[C@@]3(C)[C@H](CC[C@@H]4[C@@H]3CC[C@]3(C)[C@@H]([C@H](C)C(C)=O)CC[C@@H]43)C2)OO1` (relative stereo; form 2) [listing 2 of 2 here] yielded an Activity of 34.65%.
In the case of `C=C(c1ccc(Br)cc1)[C@@H]1CO[C@@]2(CC[C@@]3(C)[C@H](CC[C@@H]4[C@@H]3CC[C@]3(C)[C@@H]([C@H](C)C(C)=O)CC[C@@H]43)C2)OO1` (relative stereo; form 2) [listing 2 of 2 here], the Activity is reported as 41.83%.
For `C=C(c1ccc(F)cc1)[C@@H]1CO[C@@]2(CC[C@@]3(C)[C@H](CC[C@@H]4[C@@H]3CC[C@]3(C)[C@@H]([C@H](C)CCC(=O)OC)CC[C@@H]43)C2)OO1` (relative stereo; form 2) [listing 2 of 2 here], the Activity was 33.13%.
In the case of `C=C(c1ccc(Br)cc1)[C@@H]1CO[C@@]2(CC[C@@]3(C)[C@H](CC[C@@H]4[C@@H]3CC[C@]3(C)[C@@H]([C@H](C)CCC(=O)OC)CC[C@@H]43)C2)OO1` (relative stereo; form 2) [listing 2 of 2 here], the Activity is reported as 18.57%.
